From ChEMBL document CHEMBL4622914, “Development of a bioavailable boron-containing PI-103 Bioisostere, PI-103BE” (Bioorg Med Chem Lett, 2020) come the findings set out here.

One data set concerns A549. The data set can be described thus: Antiproliferative activity against human A549 cells assessed as reduction in cell viability incubated for 4 days by coulter counter method. Type of data set: functional, cell-based. The following applies: A549, 96 h. In short, it runs like this:
(§1)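 Cancer cells were seeded at 50,000 per well in DMEM with 5% FBS. They were exposed to six compound doses for 4 days, with DMSO as vehicle control and a reference inhibitor as positive control. Cells were counted by Coulter counter. Survival ratio is treated cell number over vehicle cell number. IC50 was taken from dose–response curves. Triplicate experiments.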

The subject of the next data set is HeLa. The data set can be described thus: Antiproliferative activity against human HeLa cells assessed as reduction in cell viability incubated for 4 days by coulter counter method. Type of data set: functional, cell-based. As to conditions: 96 h. In outline:
as §1

The next data set deals with CWR22R. As to the kind of experiment: Antiproliferative activity against human 22Rv1 cells assessed as reduction in cell viability incubated for 4 days by coulter counter method. Type of data set: functional, cell-based. As to conditions: 22Rv1, 96 h. In outline:
as §1

Data set [1] can be described thus: Stability of compound in cell culture medium assessed as compound hydrolysis measured after 1 hr. The format is physicochemical.
The nature of data set [2]: Stability of compound in cell culture medium assessed as compound hydrolysis measured after 24 hrs. The format is physicochemical.
A short description of data set [3]: Drug concentration in ovariectomized nu/nu mouse plasma assessed 3-(4-morpholinopyrido [3',2':4,5] furo [3,2-d] pyrimidin-2-yl)phenol at 10 mg/kg, ip measured after 0.5 hrs by UHPLC-MS analysis. The format is ADME, organism-based. As to conditions: in vivo.
The nature of data set [4]: Drug concentration in ovariectomized nu/nu mouse plasma assessed 3-(4-morpholinopyrido [3',2':4,5] furo [3,2-d] pyrimidin-2-yl)phenol at 10 mg/kg, ip measured after 1 hr by UHPLC-MS analysis. As to conditions: in vivo. The format is ADME, organism-based.
A short description of data set [5]: Drug concentration in ovariectomized nu/nu mouse plasma assessed 3-(4-morpholinopyrido [3',2':4,5] furo [3,2-d] pyrimidin-2-yl)phenol at 10 mg/kg, ip measured after 24 hrs by UHPLC-MS analysis. The format is ADME, organism-based. As to conditions: in vivo.
The nature of data set [6]: Cmax in ovariectomized nu/nu mouse assessed 3-(4-morpholinopyrido [3',2':4,5] furo [3,2-d] pyrimidin-2-yl)phenol at 10 mg/kg, ip measured upto 24 hrs by UHPLC-MS analysis. The format is ADME, organism-based. Also on record: dose 10 mg/kg, route intraperitoneal. As to conditions: in vivo.
Data set [7] is described as follows: Half life in ovariectomized nu/nu mouse assessed 3-(4-morpholinopyrido [3',2':4,5] furo [3,2-d] pyrimidin-2-yl)phenol at 10 mg/kg, ip measured upto 24 hrs by UHPLC-MS analysis. The following applies: in vivo. Type of data set: ADME, organism-based.
Data set [8] can be described thus: AUC in ovariectomized nu/nu mouse assessed 3-(4-morpholinopyrido [3',2':4,5] furo [3,2-d] pyrimidin-2-yl)phenol at 10 mg/kg, ip measured upto 24 hrs by UHPLC-MS analysis. The format is ADME, organism-based. Also on record: time < 24 hr, dose 10 mg/kg, route intraperitoneal. As to conditions: in vivo.
Data set [9] can be described thus: Drug concentration in ovariectomized nu/nu mouse plasma assessed 3-(4-morpholinopyrido [3',2':4,5] furo [3,2-d] pyrimidin-2-yl)phenol at 10 mg/kg, po measured after 1 hr by UHPLC-MS analysis. The following applies: in vivo. The format is ADME, organism-based. In outline:
(§2)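 Female ovariectomized Nu/Nu mice, 4–6 weeks old, n = 5 per group. Single 10 mg/kg oral gavage in 5% DMSO/40% PEG 400/55% saline. Orbital-sinus blood was taken at 0.5, 1, 3, 8 and 24 h, one sampling per group, into EDTA. Plasma was spun at 4 °C and stored at −80 °C. The prodrug's boronic acid metabolite and phenol were quantified by C18 UHPLC–TSQ MS/MS with an acetonitrile/water 0.05% formic acid gradient.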

Data set [10] is described as follows: Cmax in ovariectomized nu/nu mouse assessed 3-(4-morpholinopyrido [3',2':4,5] furo [3,2-d] pyrimidin-2-yl)phenol at 10 mg/kg, po measured upto 24 hrs by UHPLC-MS analysis. The format is ADME, organism-based. Set-up: dose 10 mg/kg, route oral. As to conditions: in vivo. In outline: as §2
Data set [11] is described as follows: Half life in ovariectomized nu/nu mouse assessed 3-(4-morpholinopyrido [3',2':4,5] furo [3,2-d] pyrimidin-2-yl)phenol at 10 mg/kg, po measured upto 24 hrs by UHPLC-MS analysis. Type of data set: ADME, organism-based. The following applies: in vivo. In short, it runs like this:
as §2

A short description of data set [12]: Drug concentration in ovariectomized nu/nu mouse plasma assessed (3-(4-morpholinopyrido [3',2':4,5] furo [3,2-d] pyrimidin-2-yl)phenyl)boronic acid at 10 mg/kg, ip measured after 1 hr by UHPLC-MS analysis. Type of data set: ADME, organism-based. As to conditions: in vivo.
A short description of data set [13]: Drug concentration in ovariectomized nu/nu mouse plasma assessed (3-(4-morpholinopyrido [3',2':4,5] furo [3,2-d] pyrimidin-2-yl)phenyl)boronic acid at 10 mg/kg, ip measured after 3 hrs by UHPLC-MS analysis. Type of data set: ADME, organism-based. The following applies: in vivo.
A short description of data set [14]: Tmax in ovariectomized nu/nu mouse assessed (3-(4-morpholinopyrido [3',2':4,5] furo [3,2-d] pyrimidin-2-yl)phenyl)boronic acid at 10 mg/kg, ip measured upto 24 hrs by UHPLC-MS analysis. As to conditions: in vivo. The format is ADME, organism-based.
A short description of data set [15]: Drug concentration in ovariectomized nu/nu mouse plasma assessed (3-(4-morpholinopyrido [3',2':4,5] furo [3,2-d] pyrimidin-2-yl)phenyl)boronic acid at 10 mg/kg, po measured after 1 hr by UHPLC-MS analysis. The format is ADME, organism-based. The following applies: in vivo. In short, it runs like this: as §2
Data set [16] is described as follows: Drug concentration in ovariectomized nu/nu mouse plasma assessed (3-(4-morpholinopyrido [3',2':4,5] furo [3,2-d] pyrimidin-2-yl)phenyl)boronic acid at 10 mg/kg, po measured after 3 hrs by UHPLC-MS analysis. Type of data set: ADME, organism-based. As to conditions: in vivo. In short, it runs like this:
as §2

As to `CC1(C)OB(c2cccc(-c3nc(N4CCOCC4)c4oc5ncccc5c4n3)c2)OC1(C)C`, the IC50 (in general, the midpoint of a concentration-inhibition curve) came to 570 nM in the data set on A549, 3820 nM with HeLa and 660 nM in the data set on CWR22R. The Drug degradation in data set [1] is 0.01 µM; in [2], 0 µM. Also, the Cp in [3] is 14.9 ng/mL; in data set [4] it was 5.4 ng/mL; in [5], 0.4 ng/mL; in data set [9] it was 8.2 ng/mL; in [12], 44.5 ng/mL; in data set [13] it was 28 ng/mL. Further, the Cp in data set [15] is 709.2 ng/mL; in [16], 516.2 ng/mL. The Cmax – broadly, the maximum level reached in the sampled fluid or tissue – turned out to be 14.9 ng/mL in data set [6] and 8.2 ng/mL in data set [10]. In addition, the t1/2 is 12.4 h in data set [7] and 6.5 h in data set [11]. The AUC (as a rule, the area under the concentration-time curve, a measure of exposure) in [8] is 32.3 ng·h/mL. Moreover, in data set [14], the Tmax (in general, the time from dosing to the highest level) worked out at 1 h.
